Source: ChEMBL document CHEMBL1681736, “Towards more specific O6-methylguanine-DNA methyltransferase (MGMT) inactivators” (Bioorg Med Chem, 2011)

What was measured:
[1] = Solubility of the compound in phosphate buffer; format: physicochemical
How it was run: (§1)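 Solubility was assessed while setting up thermal denaturation experiments with salmon sperm DNA (68% A–T base-pair content). Each buffer (phosphate, MES, Tris) was tried alone and also mixed with DMSO or ethanol.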

[2] = Solubility of the compound in MES buffer; format: physicochemical; how it was run: as §1
[3] = Solubility of the compound in Tris buffer; format: physicochemical; how it was run: as §1
[4] = molecular target: T1, Methylated-DNA--protein-cysteine methyltransferase (Homo sapiens, UniProt P16455); experiment: Inactivation of human O-6-methylguanine-DNA methyltransferase assessed as [3H]methylated protein formation by liquid scintillation counting in presence of [3H]methylated calf thymus DNA
T1 sequence (P16455 whole entry): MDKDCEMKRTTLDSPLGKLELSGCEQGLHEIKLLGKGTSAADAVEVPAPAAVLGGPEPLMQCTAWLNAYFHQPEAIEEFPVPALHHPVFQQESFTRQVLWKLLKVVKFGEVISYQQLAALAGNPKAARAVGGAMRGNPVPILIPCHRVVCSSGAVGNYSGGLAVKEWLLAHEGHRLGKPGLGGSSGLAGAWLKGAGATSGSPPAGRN

Row | solubility [1] | solubility [2] | solubility [3] | IC50 [4] [µM] | Compound
1 | Insoluble | Insoluble | Insoluble |  | Nc1ccc(Oc2ccc(Nc3nc(N)nc(OCc4cc(Br)cs4)c3[N+](=O)[O-])cc2)cc1
2 | Insoluble | Insoluble | Insoluble |  | Nc1ccc(Cc2ccc(Nc3nc(N)nc(OCc4ccccc4)c3[N+](=O)[O-])cc2)cc1
3 | Insoluble | Insoluble | Insoluble |  | Nc1ccc(Nc2ccc(Nc3nc(N)nc(OCc4ccccc4)c3[N+](=O)[O-])cc2)cc1
4 | Insoluble | Insoluble | Insoluble | > 600 | Nc1ccc(Oc2ccc(Nc3nc(N)nc(OCc4ccccc4)c3[N+](=O)[O-])cc2)cc1
5 | Insoluble | Insoluble | Insoluble | > 600 | Nc1ccc(C(=O)c2ccc(Nc3nc(N)nc(OCc4ccccc4)c3[N+](=O)[O-])cc2)cc1

Continued, compound first:

Row | Compound | solubility [1] | solubility [2] | solubility [3] | IC50 [4] [µM]
6 | Nc1ccc(Cc2ccc(Nc3nc(N)nc(OCc4cc(Br)cs4)c3[N+](=O)[O-])cc2)cc1 | Insoluble | Insoluble | Insoluble | 
7 | Nc1ccc(Nc2ccc(Nc3nc(N)nc(OCc4cc(Br)cs4)c3[N+](=O)[O-])cc2)cc1 | Insoluble | Insoluble | Insoluble | 
8 | Nc1ccc(C(=O)c2ccc(Nc3nc(N)nc(OCc4cc(Br)cs4)c3[N+](=O)[O-])cc2)cc1 | Insoluble | Insoluble | Insoluble | 
9 | Nc1nc(OCc2cc(Br)cs2)c2[nH]cnc2n1 [LOMEGUATRIB] |  |  |  | 0.003
